# Assay results reported in the EternaBench riboswitch data.
# Tested on: MS2 coat protein
# Experiment: apparent Kd, MS2 coat protein; higher = weaker binding; RNA-MaP array; FMN 200 µM where present
# In short: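 Binding was read on Illumina sequencing-chip clusters where stalled E. coli RNA polymerase had transcribed each design. A titration of SNAP-549-labelled MS2 coat protein began at 0.7 or 1.5 nM and doubled to 3 µM, once without ligand and once with constant ligand, in 100 mM Tris-HCl pH 7.5, 80 mM KCl, 4 mM MgCl2, BSA, DTT, yeast tRNA and Tween-20. The apparent Kd is the median of filtered per-cluster binding-curve fits, based on green signal normalised to red-channel RNA signal and control-cluster median Fmax.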
# [1] = designed as: ON switch for flavin mononucleotide, no ligand
# [2] = ligand present: flavin mononucleotide, designed as: ON switch for flavin mononucleotide
# [3] = designed as: OFF switch for flavin mononucleotide, no ligand
# [4] = ligand present: flavin mononucleotide, designed as: OFF switch for flavin mononucleotide
Sequence,apparent Kd [1] [nM],apparent Kd [2] [nM],apparent Kd [3] [nM],apparent Kd [4] [nM]
AAAAAAAAAAGACAGGAUAUCCAAAAAAAAACAUGAGGAUCACCCAUGUAAAAAAAAAAAAAGUGGGAGAAGGGUCAAAAAAAAAA,57.7,23.2,–,–
AAAAAACAAGGAUAUACGAAGGAUGGUUAUCUUAAUUUUUGACAUGAGGAUCACCCAUGUAGAAGGUGUUAAAA,–,–,37.9,76.2
AAAAAACAUGAGGAUCACCCAUGUAAUAAAACGUCAGGAUAUUGAUUUUAUUAUUUAUUACAAGAAGGGACAAAAA,133,57.6,–,–
AAAAAACAUGAGGAUCACCCAUGUCAGGAUAUACGAUAAAAAAAAAAAAAAAAAAAAUGUAGAAGGGACAAAAA,–,–,78.3,73.9
AAAAAACAUGAGGAUCACCCAUGUCGAAAGACGUGAGGAUAUGUACAGACUUCGGUCUGUACAGAAGGCAUGUCAA,94,20.2,–,–
AAAAAACAUGAGGAUCACCCAUGUCUUUUGACAUGAGGAUAUGUACAGACUUCGGUCUGUACAGAAGGCAUGUAAA,511,34.7,–,–
AAAAAACAUGAGGAUCACCCAUGUGAGGAUAUCGAAAAGUCAAAGAAAAAGACGAAAACGAGAAGGCGCAAAAA,–,–,49.6,45.5
AAAAAACAUGAGGAUCACCCAUGUGAGGAUAUCGAGAAGAAGAAGAAGAAGAAGAGAACGAGAAGGCACAAAAA,–,–,47.4,51.5
AAAAAACAUGAGGAUCACCCAUGUUAGGAUAUGCUAUGGAAAAUAAAAAAUAAACAUAGCAGAAGGAACAAAAA,–,–,43.4,48.9
AAAAAGACAGGAUAUACAUGAAAAAAAAAAAAAAAAAAAAAACAUGAGGAUCACCCAUGUAGAAGGGUCAAAAA,–,–,111,106
AAAAAGGCAGGAUAUACAUGAGGAUCACCCAUGUUUUAAAAAAAAAAAAAAAAAAAAAGUAGAAGGGCCAAAAA,–,–,55.4,45.1
AAAAAGUCAGGAUAUGGCAAAGGUCACGAAAGUGACAAAGGCUAGAAGGGACAUGAGGAUCACCCAUGUAAAAA,–,–,29,32.4
AAAAAGUCAGGAUAUGUAGCAAAAGGUGAUCAAAAAAAGCUACAGAAGGGACAUGAGGAUCACCCAUGUAAAAA,–,–,262,336
AAAAAGUGAGGAUAUACAUGAGGAUCACCCAUGUAAUAAAAAAAAAGGGUGGAAGAAAGUAGAAGGCACCAAAA,–,–,62.4,356
AAAAAUGGAGGAUAUACAUGAGGAUCACCCAUGUGUGACUAUACUAUGCGCUCUUCAGGUAGAAGGCCAAAAAA,–,–,28.4,39.4
AAAACAUGAGGAUCACCCAUGUAAAGAACGGUUAAUAGAAGUGAGGAUAUACUAAAUUUUAGGUAGUAGAAGGCACUGGGUACA,21.5,22.5,–,–
AAAACAUGAGGAUCACCCAUGUAAAGAUCGGUCGAUCAAGGUGAGGAUAUACAAAACUUGAUGGAGUAGAAGGCACUGGGUUGA,384,201,–,–
AAAACAUGAGGAUCACCCAUGUAAAGUUCAAACAAUAUGAGUGAGGAUAUACUGAGUUAGUUAUGGUAGAAGGCACUGGGUACA,35,28.7,–,–
AAAACGAAAGUCGAACGAUGUAGCAGAAGGACAUGAGGAUCACCCAUGUCAGCUGUAACAGCCAUGUAGGAUAUGCUACAUUUU,–,–,5.47,6.35

Sequence,apparent Kd [1] [nM],apparent Kd [2] [nM],apparent Kd [3] [nM],apparent Kd [4] [nM]
AAAACGUCAGGAUAUACAGAAGAGAUCACAAAAAAAAAAAAACAUGAGGAUCACCCAUGUAGAAGGGACAAAAA,–,–,138,188
AAAACUGAAGGAUAUGCCAGGGUGAGAGCUGGUGACGUUUAACAUGAGGAUCACCCAUGUAGAAGGUCAAAACA,–,–,15.3,17
AAAAGCCAAGGAUAUACAUGAGGAUCACCCAUGUAAGAAAUGGGCGCUACCGUUCCGUGUAGAAGGUGGGAAAA,–,–,28.6,65
AAAAGGGCAGGAUAUACAUGAGGAUCACCCAUGUGAAAAAAAAAAAAAAAAAAAAAGUGUAGAAGGGUCAAAAA,–,–,74,76
AAAAUACAUGAGGAUCACCCAUGUUAGGAUAUCCAAGGCCUGACCCUCAAGGUCAGGCGGAGAAGGGAUGUGGU,–,–,50.4,51.3
AAAAUCUAUUGAGGAUAUUCAUACACUACGUACGGAGAAGGCAAACAAUCAUGAGGACAUGAGGAUCACCCAUGUUGUGACCAU,17.6,10.6,–,–
AAAAUGUCAGGAUAUGCGAAGGCAUCUGACAGAUGAGGAUUGCAGAAGGGACAUGAGGAUCACCCAUGUAAAAA,–,–,40.3,47.5
AAAAUGUGAGGAUAUCACGGAACUCCGCGUGACGGAGCUCCUGAGAAGGCACAUGAGGAUCACCCAUGUCCUGU,–,–,52.8,276
AAACACGGACAUGAGGAUCACCCAUGUGGCGAAAGCCUUGGGAGAAGGUAUUAUGCAAAGCAUUAUAAGGAUAUUCAUACCGUG,821,187,–,–
AAACCGUGUGGAGGAUAUGCAGUUGAGGUGAGGUGGCAACUCUAUACGACAGCAGAAGGCCACAUGAGGAUCACCCAUGUAGGU,–,–,251,73.6
AAACUGUGAGGAUAUGGUGAGUAGUGCCUGAGCGCUGCUCACCAGAAGGCACAUGAGGAUCACCCAUGUAUAAA,–,–,25.5,74.7
AAAGACAUGGUGCAGGAUAUAUUAAUAGUCACAUGAGGAUCACCCAUGUUCAGAUAUCUGAACGAGUAGAAGGGCGAUGAAAAAA,602,589,–,–
AAAGAGCGAGGAUAUACGUAUCGGUGCGGCCCGCCGAUGUGACAUGAGGAUCACCCAUGUAGAAGGCGCAGAAA,–,–,26.2,33
AAAUAAACUACGAAGAUAUCCUCACAUGAGGAUCACCCAUGUCAGGAUAUUUGUCCUAAAAGGACAGAGAAGGGACAUCGUAGA,–,–,5.15,11.4
AAAUAAAGCAGUGUAUUAAUAUAACAUGAGGAUCACCCAUGUAGAAGGCUCGAGCAAUAUGCUCGAGAGGAUAUACAACACUGC,–,–,7.3,7.18
AAAUAAAGCAGUGUGGUAAGAUCACAUGAGGAUCACCCAUGUAAGGAUAUCUGUCCUAAAAGGACAGAGAAGGUACGUCACUGC,–,–,18.9,79.6
AAAUAACAUGUAGGAUAUCCAGCAUUGACCAUCGGAGAAGGACAUGAGGAUCACCCAUGUACCGAUACAAUGGAAUAAGGGAAU,–,–,16,17.9
AAAUAACCUAGCAAAAUUUCCUCACAUGAGGAUCACCCAUGUAGAAGGCUGUCCUAAAAUAGGACAGAGGAUAUACAUGCUAGG,–,–,10.6,171
AAAUACCUUGUGAUCAGCGUAACAUGAGGAUCACCCAUGUUGCAGGAUAUCGAACCCAGUCAGUACGAGAAGGGCAAUAGUGUU,–,–,7.16,11.6

Sequence,apparent Kd [1] [nM],apparent Kd [2] [nM],apparent Kd [3] [nM],apparent Kd [4] [nM]
AAAUAGGUAGGAUAUACAUGGAUAUACAUUCAUGUGGACCUACAUGAGGAUCACCCAUGUAGAAGGACCUAGUA,–,–,40.2,43.7
AAAUAGUUAGGAUAUACAUGAGGAUCACCCAUGUGGACUGAUGGCGAUUGAUUCAGUGGUAGAAGGGACUCAAA,–,–,37.4,56.4
AAAUCAGCAGGAUAUACGAUUUUAUGCUAGAUAGAGGGACCACAUGAGGAUCACCCAUGUAGAAGGGCUAGAUA,–,–,24.6,26.4
AAAUUCCUCACAGGAUAUCCUACAUGAGGAUCACCCAUGUACUAACUGAGCAAAUUGCAACAAAAGGAGAAGGGUGAGGUGAAG,36.3,4.25,–,–
AAAUUCCUCACAGGAUAUCCUACAUGAGGAUCACCCAUGUACUAACUGAGCGAAUUGCAACAAAAGGAGAAGGGUGAGGUGAAG,31.5,6.35,–,–
AAAUUCUGAGGAUAUCGAUGUUUGUACAUGAGGAUCACCCAUGUCCUUUUUAUUUUUUCUCGAGAAGGCAGUGUAU,–,–,38.1,35.3
AAAUUUAACGAAGGAUAUGGUUACAUGAGGAUCACCCAUGUGUGCCUUGUGAUGCUGAUUAAGUUCCAGAAGGUCGUAUACAUA,–,–,84.8,234
AACAAGUUAGGAUAUGCUGCUCGUCACAAAAGUGAUGAGUAGCAGAAGGAACAUGAGGAUCACCCAUGUAAAGA,–,–,29.3,23.7
AACAAUCUAUCUGAGGAUAUCAUGAAAAAAACAUGAGGAUCACCCAUGUGCAGGAAAACUGCAUAUGAGAAGGCAGAUAGAUUGA,702,27,–,–
AACAGGUUCACAUGAGGAUCACCCAUGUUAGCCUAAUGUAGGAGAAGGACGGUAGCUGGGCUGACGUAGGAUAUCCUACUGUGA,5.08,5.11,–,–
AACAGUACAGGAUAUACAUGAGGAUCACCCAUGUGAGAAUUAAGUGGCGAACCACAAAGUAGAAGGGUACUGGA,–,–,59.6,197
AACAGUAUAGGAUAUACAUGAGGAUCACCCAUGUGAGAAUUACGUGGCGUACCACGAAGUAGAAGGAUACUGGA,–,–,38.6,168
AACAUGGUGCAGGAUAUCCAACAUAUCGCGAGAGGAGAAGGGUACACAUGAGGAUCACCCAUGUGUGGUCUGUU,–,–,29.3,223
AACCUAAAACAGAAGGCCAGCUACAUGAGGAUCACCCAUGUCGAAUCAUGGAGGAUAUGUUGUUAUUUACUCGCAGAUGAGUGC,28.1,5.51,–,–
AACGAUCUAGGAUAUACAUGAGGAUCACCCAUGUAAGAGCUCAAACCGAGCUCCCUCUGUAGAAGGAGGUCAAA,–,–,54.5,45.9
AACGCGGAAAUCGCAAUACAUGAGGAUCACCCAUGUAGAUCGCAGGAUAUGGUCUAGUCAGUGGUCCAGAAGGGUGAUCAGAAC,125,74.5,–,–
AACGGGUCAGGAUAUUGUUAGUUUAGUUGUUUGUAUUAGUUCGAGAAGGGACAUGAGGAUCACCCAUGUGGUAA,–,–,66.1,62
AACGGGUGGGUAGGAUAUGGCCAUGUCUCAUUGCUAGAAGGACCAGCUGCUACAUGAGGAUCACCCAUGUCGUAGUGCACCCAG,105,15.6,–,–
